Measured values reported in ChEMBL document CHEMBL4665898, “Semisynthetic Analogs of the Antibiotic Fidaxomicin-Design, Synthesis, and Biological Evaluation” (ACS Med Chem Lett, 2020).
In brackets after ≈: the same amount, converted by molar mass.

Tests used:
Clostridioides difficile [1] = assay: Antibacterial activity against Clostridium difficile BAA-1805 incubated for 46 hrs in anaerobic condition by CLSI-based broth microdilution assay; format: functional
Clostridioides difficile [2] = assay: Antibacterial activity against Clostridium difficile ATCC 43255 incubated for 46 hrs in anaerobic condition by CLSI-based broth microdilution assay; format: functional
Clostridioides difficile [3] = assay: Antibacterial activity against Clostridium difficile ATCC 9689 incubated for 46 hrs in anaerobic condition by CLSI-based broth microdilution assay; format: functional; conditions: ATCC 9689 = DSM 1296
Clostridioides difficile [4] = assay: Antibacterial activity against Clostridium difficile 5680 incubated for 46 hrs in anaerobic condition by CLSI-based broth microdilution assay; format: functional
Bacillus subtilis = assay: Antibacterial activity against Bacillus subtilis DSM3256 incubated overnight by broth dilution method; format: functional
Procedure, shortened: (§1)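 Strains pre-grown overnight at 37 °C on Mueller Hinton II agar; CLSI broth dilution, inoculum about 7.5 × 10^5 CFU/well. Compounds taken from 1.0 mg/mL stocks in 50 % methanol/H2O, diluted in H2O as 2-fold series. Plates held at 37 °C overnight; MIC read visually as lowest concentration with no growth.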

[5] = Aqueous solubility of the compound in phosphate buffer at pH 7 after 5 hrs by UHPLC analysis; format: physicochemical
Procedure, shortened: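 Solid added to 1.0 mL pH 7 phosphate buffer containing 50 µg/mL caffeine internal standard until saturated. Stirred 5 h at room temperature, passed through a 0.22 µm filter, then run on C18 UHPLC with a water/MeCN + 0.1 % HCOOH gradient. Analyte/IS peak-area ratio was converted to concentration using a linear calibration from MeOH standards at 50–500 µg/mL.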

Staphylococcus aureus = assay: Antibacterial activity against Staphylococcus aureus ATCC 29213 incubated overnight by broth dilution method; format: functional; procedure, shortened: as §1
Clostridioides difficile [6] = assay: Antibacterial activity against Clostridium difficile 8260 incubated for 46 hrs in anaerobic condition by CLSI-based broth microdilution assay; format: functional
Clostridioides difficile [7] = assay: Antibacterial activity against Clostridium difficile ATCC 700057 incubated for 46 hrs in anaerobic condition by CLSI-based broth microdilution assay; format: functional
Clostridioides difficile [8] = assay: Antibacterial activity against Clostridium difficile BAA-1875 incubated for 46 hrs in anaerobic condition by CLSI-based broth microdilution assay; format: functional
Clostridioides difficile [9] = assay: Antibacterial activity against Clostridium difficile 8282 incubated for 46 hrs in anaerobic condition by CLSI-based broth microdilution assay; format: functional
Clostridioides difficile [10] = assay: Antibacterial activity against Clostridium difficile 8290 incubated for 46 hrs in anaerobic condition by CLSI-based broth microdilution assay; format: functional
[11] = tested on: Mycobacterium tuberculosis; assay: Antimycobacterial activity against recombinant Mycobacterium tuberculosis H37Rv expressed in green fluorescence protein by measuring increase in fluorescence after 10 days in presence of middlebrook 7H9/OADC medium by GFP reporter gene assay; format: functional; conditions: 240 h, time 10 day
Clostridioides difficile [12] = assay: Antibacterial activity against Clostridium difficile 8264 incubated for 46 hrs in anaerobic condition by CLSI-based broth microdilution assay; format: functional

| SMILES | MIC (Clostridioides difficile [1]) | MIC (Clostridioides difficile [2]) | MIC (Clostridioides difficile [3]) | MIC (Clostridioides difficile [4]) | MIC (Bacillus subtilis) | solubility at 5 h [5] | MIC (Staphylococcus aureus) | MIC (Clostridioides difficile [6]) | MIC (Clostridioides difficile [7]) | MIC (Clostridioides difficile [8]) | MIC (Clostridioides difficile [9]) | MIC (Clostridioides difficile [10]) | MIC90 [11] | MIC (Clostridioides difficile [12]) |
| --- | --- | --- | --- | --- | --- | --- | --- | --- | --- | --- | --- | --- | --- | --- |
| CCc1c(Cl)c(OCC(=O)N2CCNCC2)c(Cl)c(O)c1C(=O)O[C@@H]1[C@@H](O)[C@@H](OC)[C@@H](OC/C2=C\C=C\C[C@H](O)/C(C)=C/[C@H](CC)[C@@H](O[C@@H]3OC(C)(C)[C@@H](OC(=O)C(C)C)[C@H](O)[C@@H]3O)/C(C)=C/C(C)=C/C[C@@H]([C@@H](C)O)OC2=O)O[C@H]1C | 0.5 µg/mL (≈ 0.422 µM) | 0.5 µg/mL (≈ 0.422 µM) | 0.03 µg/mL (≈ 0.0253 µM) | 0.5 µg/mL (≈ 0.422 µM) | > 64 µg/mL | 81 µg/mL (≈ 68.4 µM) | > 64 µg/mL | 0.03 µg/mL (≈ 0.0253 µM) | 0.25 µg/mL (≈ 0.211 µM) | 0.5 µg/mL (≈ 0.422 µM) | 0.06 µg/mL (≈ 0.0507 µM) | 0.25 µg/mL (≈ 0.211 µM) | 1 µg/mL | 0.5 µg/mL (≈ 0.422 µM) |
| CCc1c(Cl)c(OCC(=O)N2CCC(O)CC2)c(Cl)c(O)c1C(=O)O[C@@H]1[C@@H](O)[C@@H](OC)[C@@H](OC/C2=C\C=C\C[C@H](O)/C(C)=C/[C@H](CC)[C@@H](O[C@@H]3OC(C)(C)[C@@H](OC(=O)C(C)C)[C@H](O)[C@@H]3O)/C(C)=C/C(C)=C/C[C@@H]([C@@H](C)O)OC2=O)O[C@H]1C | – | – | – | – | – | 180 µg/mL (≈ 150 µM) | – | – | – | – | – | – | – | – |
| CCOC(=O)COc1c(Cl)c(CC)c(C(=O)O[C@@H]2[C@@H](O)[C@@H](OC)[C@@H](OC/C3=C\C=C\C[C@H](O)/C(C)=C/[C@H](CC)[C@@H](O[C@@H]4OC(C)(C)[C@@H](OC(=O)C(C)C)[C@H](O)[C@@H]4O)/C(C)=C/C(C)=C/C[C@@H]([C@@H](C)O)OC3=O)O[C@H]2C)c(OCC(=O)OCC)c1Cl | > 16 µg/mL | > 16 µg/mL | 4 µg/mL (≈ 3.25 µM) | > 16 µg/mL | 8 µg/mL (≈ 6.5 µM) | – | 32 µg/mL (≈ 26 µM) | 16 µg/mL (≈ 13 µM) | 16 µg/mL (≈ 13 µM) | 16 µg/mL (≈ 13 µM) | 16 µg/mL (≈ 13 µM) | 16 µg/mL (≈ 13 µM) | 0.5 µg/mL | > 16 µg/mL |
| CCc1c(Cl)c(OCCCn2cc(CCN3CCC(N)CC3)nn2)c(Cl)c(O)c1C(=O)O[C@@H]1[C@@H](O)[C@@H](OC)[C@@H](OC/C2=C\C=C\C[C@H](O)/C(C)=C/[C@H](CC)[C@@H](O[C@@H]3OC(C)(C)[C@@H](OC(=O)C(C)C)[C@H](O)[C@@H]3O)/C(C)=C/C(C)=C/C[C@@H]([C@@H](C)O)OC2=O)O[C@H]1C | 8 µg/mL (≈ 6.19 µM) | 4 µg/mL (≈ 3.09 µM) | 0.5 µg/mL (≈ 0.387 µM) | 8 µg/mL (≈ 6.19 µM) | > 64 µg/mL | – | > 64 µg/mL | 4 µg/mL (≈ 3.09 µM) | 2 µg/mL (≈ 1.55 µM) | 2 µg/mL (≈ 1.55 µM) | 1 µg/mL (≈ 0.773 µM) | 4 µg/mL (≈ 3.09 µM) | 4 µg/mL | 8 µg/mL (≈ 6.19 µM) |
| CCc1c(Cl)c(OCCOCCOCCOCCOCCOCCOCCOCCn2cc(CN3CCN(/N=C/c4c5c(O)c6c(O)c(C)c7c(c6c4O)C(=O)[C@@](C)(O/C=C/[C@H](OC)[C@@H](C)[C@@H](OC(C)=O)[C@H](C)[C@H](O)[C@H](C)[C@@H](O)[C@@H](C)/C=C/C=C(\C)C(=O)N5)O7)CC3)nn2)c(Cl)c(O)c1C(=O)O[C@@H]1[C@@H](O)[C@@H](OC)[C@@H](OC/C2=C\C=C\C[C@H](O)/C(C)=C/[C@H](CC)[C@@H](O[C@@H]3OC(C)(C)[C@@H](OC(=O)C(C)C)[C@H](O)[C@@H]3O)/C(C)=C/C(C)=C/C[C@@H]([C@@H](C)O)OC2=O)O[C@H]1C | ≤ 0.015 µg/mL | ≤ 0.015 µg/mL | ≤ 0.015 µg/mL | ≤ 0.015 µg/mL | 4 µg/mL (≈ 1.75 µM) | – | 4 µg/mL (≈ 1.75 µM) | ≤ 0.015 µg/mL | ≤ 0.015 µg/mL | ≤ 0.015 µg/mL | 4 µg/mL (≈ 1.75 µM) | 0.03 µg/mL (≈ 0.0131 µM) | 0.5 µg/mL | 0.03 µg/mL (≈ 0.0131 µM) |
| CCc1c(Cl)c(OCCOCCOCCOCCOCCOCCOC)c(Cl)c(OCCOCCOCCOCCOCCOCCOC)c1C(=O)O[C@@H]1[C@@H](O)[C@@H](OC)[C@@H](OC/C2=C\C=C\C[C@H](O)/C(C)=C/[C@H](CC)[C@@H](O[C@@H]3OC(C)(C)[C@@H](OC(=O)C(C)C)[C@H](O)[C@@H]3O)/C(C)=C/C(C)=C/C[C@@H]([C@@H](C)O)OC2=O)O[C@H]1C | – | – | – | – | – | 504 µg/mL (≈ 312 µM) | – | – | – | – | – | – | – | – |
